According to ChEMBL document CHEMBL4732180, “Discovery of novel positive allosteric modulators of the α7 nicotinic acetylcholine receptor: Scaffold hopping approach” (Eur J Med Chem, 2021):

Tests used:
[1] = Cmax in Wistar rat plasma at 3 mg/kg, po up to 5 hrs by HPLC-MS/MS analysis; assay type: ADME, organism-based; design: route oral, dose 3 mg/kg, time <=5
[2] = Clearance in Wistar rat plasma at 3 mg/kg, iv up to 5 hrs by HPLC-MS/MS analysis; assay type: ADME, organism-based
[3] = Intrinsic clearance in human liver microsome at 1 to […] up to 40 mins; assay type: ADME; conditions: liver microsomes, dose 1-2.5 µM, read-out: CLH
[4] = Cmax in Wistar rat brain at 3 mg/kg, po up to 5 hrs by HPLC-MS/MS analysis; assay type: ADME, organism-based; design: route oral, dose 3 mg/kg, time <=5
[5] = Intrinsic clearance in mouse liver microsome at 1 to […] up to 40 mins; assay type: ADME; conditions: liver microsomes, dose 1-2.5 µM, read-out: CLH
[6] = Tmax in Wistar rat plasma at 3 mg/kg, po up to 5 hrs by HPLC-MS/MS analysis; assay type: ADME, organism-based
[7] = AUC (0 to 5 hrs) in Wistar rat brain at 3 mg/kg, po up to 5 hrs by HPLC-MS/MS analysis; assay type: ADME, organism-based; design: route oral, dose 3 mg/kg, time <=5
[8] = Volume of distribution in Wistar rat plasma at 3 mg/kg, iv up to 5 hrs by HPLC-MS/MS analysis; assay type: ADME, organism-based
[9] = Apparent permeability across apical to basolateral side in vinblastine-treated human Caco2 cells at 10 uM after 180 mins by HPLC or UHPLC-MS/MS analysis; assay type: ADME; conditions: Caco-2
Procedure, shortened: (§1)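 Vinblastine-selected Caco-2 (VB-Caco-2) monolayers with high P-gp expression. Compound at 1 or 10 µM, measured apical-to-basolateral and basolateral-to-apical in HBSS with 25 mM HEPES. pH 7.4 on both sides, 37 °C, 120 rpm shaking, up to 180 min with compound-specific duration. Quantified by HPLC or UHPLC-MS/MS; PDR = Papp B-A / Papp A-B.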

[10] = Half life in Wistar rat plasma at 3 mg/kg, iv up to 5 hrs by HPLC-MS/MS analysis; assay type: ADME, organism-based
[11] = Intrinsic clearance in rat liver microsome at 1 to […] up to 40 mins; assay type: ADME; conditions: liver microsomes, dose 1-2.5 µM, read-out: CLH
[12] = AUC (0 to 5 hrs) in Wistar rat plasma at 3 mg/kg, po up to 5 hrs by HPLC-MS/MS analysis; assay type: ADME, organism-based; design: route oral, dose 3 mg/kg, time <=5
[13] = Tmax in Wistar rat brain at 3 mg/kg, po up to 5 hrs by HPLC-MS/MS analysis; assay type: ADME, organism-based
[14] = AUC (0 to 5 hrs) in Wistar rat plasma at 3 mg/kg, iv up to 5 hrs by HPLC-MS/MS analysis; assay type: ADME, organism-based; design: route intravenous, dose 3 mg/kg, time <=5
[15] = Lipophilicity, logP of compound; assay type: physicochemical; conditions: octanol/water
[16] = Apparent permeability across apical to basolateral side in vinblastine-treated human Caco2 cells at 1 uM after 180 mins by HPLC or UHPLC-MS/MS analysis; assay type: ADME; conditions: Caco-2; procedure, shortened: as §1

| Cmax [1] [ng/mL] | clearance [2] [mL/min/kg] | microsomal CLint at […] [3] [µL/min/mg] | Cmax [4] [ng/mL] | microsomal CLint at […] [5] [µL/min/mg] | Tmax [6] [h] | AUC(0-t) [7] [ng·h/mL] | Vd [8] [L/kg] | Papp A→B at 3 h, 10 µM [9] [×10⁻⁶ cm/s] | half-life [10] [h] | microsomal CLint at […] [11] [µL/min/mg] | AUC(0-t) [12] [ng·h/mL] | Tmax [13] [h] | AUC(0-t) [14] [ng·h/mL] | logP [15] | Papp A→B at 3 h, 1 µM [16] [×10⁻⁶ cm/s] | Structure (SMILES) |
| --- | --- | --- | --- | --- | --- | --- | --- | --- | --- | --- | --- | --- | --- | --- | --- | --- |
| 31.6 | 14.1 | 4 | 36.8 | 5 | 2 | 158 | 1.17 | 18 | 0.97 | 10 | 134 | 2 | 3490 | 3.1 |  | NS(=O)(=O)c1ccc(-c2cc(C(=O)N3CC4CC4C3)nn2-c2ccc(Cl)cc2)cc1 (stereo not given) |
|  |  | 18 |  | 16 |  |  |  | 20 |  | 20 |  |  |  | 3.8 |  | CCC(=O)c1cc(-c2ccc(S(N)(=O)=O)cc2)n(-c2ccc(Cl)cc2)n1 |
|  |  | 3 |  | 26 |  |  |  |  |  | 10 |  |  |  | 4.7 | 9 | CCC(=O)c1cc(-c2ccc(Cl)cc2)n(-c2ccc(S(N)(=O)=O)cc2)c1C |
